PP1 counter: counter-screen for PP5 inhibitors: inhibitors of human PP1-alpha; P62136; purified PP1alpha, OMFP fluorescence; inhibition, % at 6.7 µM; 320,000 compounds, 0.9% hits; AID 2235;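 active means inhibition above the mean inhibition of all tested compounds plus 3 SD, computed separately for each screening campaign, cut at about 15% in these data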
Target sequence (P62136 whole entry, looked up): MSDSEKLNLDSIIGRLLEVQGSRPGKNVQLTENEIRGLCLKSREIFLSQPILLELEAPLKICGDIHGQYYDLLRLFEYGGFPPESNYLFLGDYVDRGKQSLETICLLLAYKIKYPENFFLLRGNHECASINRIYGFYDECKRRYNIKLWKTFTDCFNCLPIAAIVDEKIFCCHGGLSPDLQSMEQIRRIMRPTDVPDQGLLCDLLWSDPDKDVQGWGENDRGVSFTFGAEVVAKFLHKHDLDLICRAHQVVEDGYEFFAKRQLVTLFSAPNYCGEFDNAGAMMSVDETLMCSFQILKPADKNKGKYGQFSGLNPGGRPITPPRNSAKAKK
Apaf1 inhib: human Apaf-1 inhibition; reconstituted apoptosome caspase-3 activity, DEVD-Rh110 fluorescence; inhibition, % at 20 µM; 330,000 compounds, 0.71% hits; AID 489030; active means inhibition of at least 40% at 20 µM;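 further: plate controls were DMSO wells for no effect and DEVD-CHO caspase inhibitor wells for full effect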
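System – cell-free apoptosome with Apaf-1, procaspase-3 and caspase-9 · Buffer or medium – pH 7.5 Hepes buffer with CHAPS, BSA, DTT · Also added – cytochrome c with DEVD-Rh110 · Times – 30 min compound preincubation, 50 min activation, room temperature · Technique – Rh110 fluorescence intensity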
GSTO1 counter: counter-screen for RBBP9 inhibitors: inhibitors of human GSTO1 | recombinant GSTO1, activity-based probe fluorescence polarization | inhibition, % at 5.96 µM | 300,000 compounds, 1.1% hits | AID 1974;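 active means inhibition above the campaign mean inhibition plus 3 SD, cut at about 35% in these data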;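 further: 0% = GSTO1-1 with DMSO and 100% = wells lacking GSTO1-1 enzyme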
TDP2 inh: blocks human TDP2 phosphodiesterase activity; O95551; recombinant TDP2, T5PNP hydrolysis, p-nitrophenol absorbance 415 nm; inhibition, % at 12.8 µM; 370,000 compounds, 0.34% hits; AID 720702;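 active means inhibition above the mean of all tested compounds plus 3 SD, set per campaign, cut at about 25% in these data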;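 further: 0% = DMSO with enzyme and 100% = buffer with substrate but no TDP2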
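Incubation: 2 h at 37 °C; Test system: recombinant human TDP2; Quantity: enzyme 120 nM; Read-out basis: percent inhibition; Medium: 50 mM Tris-HCl pH 7.5 with Mg2+, KCl, DTT, BSA; Repeats: single replicate; Compound: 12.8 µM single point, 1% DMSO; Signal: epi absorbance; Reagent: 5 mM T5PNP chromogenic substrate; Benchmarks: no-enzyme high, DMSO-plus-enzyme low.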
PP5 inh: PP5 (human) phosphatase inhibition; P53041; inhibition, % at 6.7 µM; 320,000 compounds, 0.18% hits; purified PP5c, OMFP substrate fluorescence;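 active means inhibition above the campaign's mean inhibition across all tested compounds plus 3 SD, cut at about 9.5% in these data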;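 further: 0% = DMSO only and 100% = 100 µM cantharidin control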
Starred values were filed as active, the others as inactive; . = not tested or not shown. This is a sample that favours compounds with a hit; in the whole collection about 2.1% have one here.

SMILES	PP1 counter	Apaf1 inhib	GSTO1 counter	TDP2 inh	PP5 inh
COC1=CC(=O)c2ccccc2C1=O	.	78.6*	.	.	.
CC(C)(C)NC(=O)CSc1nc2ccc(NC(=O)CSc3nnnn3Cc3ccccc3)cc2s1	15.8*	29.7	-22.7	-7.6	5.6
COCCN(C(=O)CCl)C(C(=O)NC1CCCCC1)c1ccccc1C (centres undefined)	-2.4	-6.7	99.4*	-6.5	0.1
Cc1ccc2sc(N(CCCN(C)C)C(=O)c3ccc(S(=O)(=O)N(C)Cc4ccccc4)cc3)nc2c1C	17.0*	31.8	-3.7	-6.1	4.7
CSc1ccc(-c2sc(Nc3ccccc3)n[n+]2-c2ccccc2)cc1	16.6*	29.7	3.1	.	4.7
COc1ccccc1C(CNC(=O)CNC(=O)c1ccc(Cl)c(Cl)c1)N1CCCC1 (centres undefined)	0.5	-28.9	.	7.5	2.0
Cc1ccccc1-c1cc2nc(NCCOc3ccccc3Cl)n(C)c(=O)c2s1	.	.	.	-7.4	.
COc1ccc(O)c(N)c1	.	76.2*	.	.	.
Cc1ccc(NC(=O)CSc2nnc(-c3cccnc3)n2Cc2ccco2)c(C)c1	.	.	.	1.5	.
COCN(C#N)c1nc(OC)nc(OC)n1	-3.4	-29.5	8.6	2.4	3.2
Cc1ccc(Sc2ccc(NC(=O)CCl)cc2)cc1C	0.8	11.5	78.1*	2.7	8.5
O=[N+]([O-])c1cccc(N/N=C/c2cccc(O)c2O)c1	1.1	14.4	34.8*	-14.2	2.7
O=C(c1ccco1)[C@@H]1[C@@H]2C(=O)N(c3ccccc3)C(=O)[C@@H]2C2c3ccccc3C=CN21 (some centres undefined)	2.6	85.6*	36.7*	43.1*	4.1
CSCCC(NC(=O)COc1ccccc1)C(=O)OCCOc1ccc(C)cc1 (centres undefined)	1.0	29.5	.	-2.6	2.2
CCOC(=O)c1cnc(-n2nc(C)cc2C)nc1NCCO	-0.5	-6.8	4.9	3.8	-0.4
COc1ccc2[nH]c(=O)c(CN(C3CCCCC3)C(c3nnnn3Cc3ccco3)C(C)C)cc2c1 (centres undefined)	20.5*	11.3	-11.1	.	5.6
COc1ccc2nc(NC(=O)/C=C/c3ccc4c(c3)OCO4)sc2c1	-1.9	-18.6	-0.6	-4.2	-1.1
CSc1nc(SCC(=O)NC(c2ccccc2)c2ccccc2)c2c3c(sc2n1)CN(C)CC3	15.5*	38.5	9.3	-13.2	3.1
O=C(NC1CCCCN(Cc2cccc(F)c2)C1=O)c1ccc(F)cc1 (centres undefined)	.	.	.	3.8	.
CCOC(=O)C1=C(CSc2nc3c(cc2C#N)CN(C)CC3)OC(N)=C(C#N)C1c1ccccc1 (centres undefined)	16.8*	12.5	16.6	3.9	-5.1
CCOc1ccc(NS(=O)(=O)c2ccc3c(c2)oc(=O)n3C)cc1	-0.1	12.1	36.0*	9.2	1.6
c1ccc(CCNc2nc(-c3cccnc3)cs2)cc1	1.0	0.4	4.8	-1.8	0.9
C=CCn1c(COc2ccccc2)nnc1SCC(=O)Nc1ccc(S(=O)(=O)Nc2cc(C)nc(C)n2)cc1	.	.	.	7.3	.
Cc1ccc(C2C(C#N)=C(N)Oc3n[nH]c(-c4ccccc4)c32)o1 (centres undefined)	7.9	.	45.2*	13.0	5.2
COC(=O)[C@@H](N[C@H](/C=C/c1ccccc1)[C@@H](O)Cc1ccccc1)c1ccccc1	.	.	.	8.3	.
SMILES	PP1 counter	Apaf1 inhib	GSTO1 counter	TDP2 inh	PP5 inh
Cc1c(N)cccc1-n1cnnn1	-0.3	-2.4	7.8	7.8	0.3
CCCCN1C(=O)C(NC(C)=O)c2cc(Br)ccc21 (centres undefined)	9.2	15.4	-6.2	-15.5	4.0
COC(=O)C1=CN(Cc2ccccc2)C=C(C(=O)OC)C1c1ccc(O)c(OC)c1	-5.0	9.6	-1.9	2.1	4.4
CC(=O)c1sc2nc(-c3ccco3)ccc2c1N	3.6	19.5	38.9*	0.6	1.1
Cc1nnc(-c2ccccc2)c(=O)n1/N=C/c1c(O)ccc2ccccc12	0.1	16.0	38.9*	-3.7	2.3
CCN(Cc1ccccc1)C(c1ccc(C(F)(F)F)cc1)c1nnnn1C(C)(C)C (centres undefined)	15.3*	12.5	-1.2	6.8	-0.1
CC1(c2cccc3ccccc23)OC(=O)c2ccccc21 (centres undefined)	.	.	.	3.4	.
CCOC(=O)c1cnc2c3c(noc13)CCC2	.	.	.	5.3	.
COc1ccc(C(=O)OCC(=O)c2c(N)n(C)c(=O)n(C)c2=O)cc1OC	-3.8	-5.6	0.3	-11.3	-0.9
Cc1cccc(-c2cccc3[nH]c4c(c23)CCN2C(=O)[C@H]3[C@H](C)ON(C)[C@H]3C[C@@H]42)c1	.	.	.	-5.5	.
